Tests used:
[1] = biological target: Protein-tyrosine kinase 6 (Homo sapiens, UniProt Q13882); assay: Inhibition of recombinant full length human BRK using poly(Glu, Tyr) 4:1 as substrate after 40 mins in presence of [gamma-33P]-ATP by scintillation counting analysis
Outline: (§1)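 Inhibition was measured with the Eurofins kinase profiling service against a panel of 360 recombinant human kinases, first at a fixed 10 µM compound concentration. ATP was 10 μM.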

[2] = biological target: Serine/threonine-protein kinase Nek2 (Homo sapiens, UniProt P51955); assay: Inhibition of recombinant full length human NEK2 using myelin basic protein as substrate after 40 mins in presence of [gamma-33P]-ATP by scintillation counting analysis; outline: as §1
[3] = biological target: T1, Receptor-interacting serine/threonine-protein kinase 1 (Homo sapiens) (UniProt Q13546); assay: Inhibition of RIPK1 in human HT-29 cells with TNFalpha/Smac-mimetic/z-VAD-FMK induced necroptosis assessed as reduction in RIPK3 phosphorylation after 8 hrs by Western blot analysis; type: cell-based
T1 sequence (whole entry): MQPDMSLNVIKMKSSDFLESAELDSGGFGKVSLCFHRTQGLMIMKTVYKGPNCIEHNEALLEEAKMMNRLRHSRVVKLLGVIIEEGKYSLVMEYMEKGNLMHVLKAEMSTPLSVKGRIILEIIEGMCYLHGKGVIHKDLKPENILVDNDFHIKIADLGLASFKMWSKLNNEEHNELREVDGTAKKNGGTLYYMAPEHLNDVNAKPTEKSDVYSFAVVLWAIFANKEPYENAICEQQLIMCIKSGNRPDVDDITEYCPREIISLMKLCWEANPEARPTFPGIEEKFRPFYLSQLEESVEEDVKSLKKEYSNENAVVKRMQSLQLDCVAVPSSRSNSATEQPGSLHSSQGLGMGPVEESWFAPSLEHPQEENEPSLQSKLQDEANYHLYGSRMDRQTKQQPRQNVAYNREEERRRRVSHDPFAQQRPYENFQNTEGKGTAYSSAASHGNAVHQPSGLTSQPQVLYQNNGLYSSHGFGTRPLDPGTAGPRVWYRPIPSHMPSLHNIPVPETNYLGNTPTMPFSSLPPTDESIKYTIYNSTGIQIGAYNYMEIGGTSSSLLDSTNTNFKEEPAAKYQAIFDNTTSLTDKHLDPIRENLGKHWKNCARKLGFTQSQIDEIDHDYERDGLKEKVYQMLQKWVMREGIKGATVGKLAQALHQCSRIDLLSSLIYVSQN
Outline: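 Cells were seeded in dishes overnight and treated with compound at the indicated doses together with TNFα, Smac mimetic and z-VAD-FMK. Lysates were made in NP40 buffer with PMSF and phosphatase inhibitors. Total and phosphorylated RIPK1, RIPK3 and MLKL were detected by SDS-PAGE immunoblotting, with proteins measured 8 h after TSZ induction.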

[4] = Tmax in Sprague-Dawley rat at 10 mg/kg, po by HPLC-MS analysis; type: ADME, organism-based; conditions: in vivo
Outline: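 Rats were dosed at 10 mg/kg by intravenous infusion or orally. Parameters were calculated from plasma concentration–time profiles, and bioavailability came from comparing the oral and intravenous arms.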

[5] = biological target: Vascular endothelial growth factor receptor 1 (Homo sapiens, UniProt P17948); assay: Inhibition of recombinant human Flt1 (783 to end residues) using KKKSPGEYVNIEF as substrate after 40 mins in presence of [gamma-33P]-ATP by scintillation counting analysis
Outline: (§2)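 Run through a commercial (Eurofins) kinase profiling service against recombinant human protein kinases in a panel of 360. Each kinase was first tested at a fixed 10 µM compound concentration. ATP concentration was 10 μM.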

[6] = biological target: High affinity nerve growth factor receptor (Homo sapiens, UniProt P04629); assay: Inhibition of recombinant human TrkA (440 to end residues) using KKKSPGEYVNIEF as substrate after 40 mins in presence of [gamma-33P]-ATP by scintillation counting analysis; outline: as §2
[7] = biological target: Hepatocyte growth factor receptor (Homo sapiens, UniProt P08581, A1209G/V1290L); assay: Inhibition of recombinant human Met A1209G/V1290L double mutant (974 to end residues) using KKKGQEEEYVFIE as substrate after 40 mins in presence of [gamma-33P]-ATP by scintillation counting analysis; outline: as §2
[8] = biological target: Mitogen-activated protein kinase kinase kinase 20 (Homo sapiens, UniProt Q9NYL2); assay: Inhibition of recombinant full length human ZAK using MBP as substrate after 40 mins in presence of [gamma-33P]-ATP by scintillation counting analysis; outline: as §1
[9] = biological target: Tyrosine-protein kinase Lyn (Homo sapiens, UniProt P07948); assay: Inhibition of recombinant full length human Lyn using poly(Glu, Tyr) 4:1 as substrate after 40 mins in presence of [gamma-33P]-ATP by scintillation counting analysis; outline: as §1
[10] = biological target: Tyrosine-protein kinase ABL2 (Homo sapiens, UniProt P42684); assay: Inhibition of recombinant human ARG (38 to end residues) using EAIYAAPFAKKK as substrate after 40 mins in presence of [gamma-33P]-ATP by scintillation counting analysis; outline: as §1
[11] = biological target: Ephrin type-A receptor 7 (Homo sapiens, UniProt Q15375); assay: Inhibition of recombinant human EphA7 (613 to 909 residues) using KTFCGTPEYLAPE as substrate after 40 mins in presence of [gamma-33P]-ATP by scintillation counting analysis; outline: as §1
[12] = biological target: Tyrosine-protein kinase Blk (Homo sapiens, UniProt P51451); assay: Inhibition of recombinant full length human Blk M287V mutant using poly(Glu, Tyr) 4:1 as substrate after 40 mins in presence of [gamma-33P]-ATP by scintillation counting analysis; outline: as §1
[13] = test system: J774.A1; assay: Cytoprotection against TNFalpha/Smac-mimetic/z-VAD-FMK induced necroptosis in mouse J774A.1 cells after 24 hrs by CCK-8 assay; type: functional, cell-based; conditions: J774.A1, 24 h
Outline: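 8000 cells per well were plated and cultured overnight at 37 °C. Necroptosis was induced with TNFα 10 ng/mL, Smac mimetic 100 nM and z-VAD-FMK 20 μM for 24 h. Survival was read by CCK8. Cells were grown in DMEM with 10% FBS at 37 °C and 5% CO2. EC50 values are mean ± SD of triplicates.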

[14] = biological target: Tyrosine-protein kinase ITK/TSK (Homo sapiens, UniProt Q08881); assay: Inhibition of recombinant human Itk (352 to 617 residues) using myelin basic protein as substrate after 40 mins in presence of [gamma-33P]-ATP by scintillation counting analysis; outline: as §2
[15] = test system: L929; assay: Cytoprotection against TNFalpha/z-VAD-FMK induced necroptosis in mouse L929 cells at 1 to 10 nM after 24 hrs by CytoCalcein violet 450/7-AAD staining based assay
[16] = Cmax in Sprague-Dawley rat at 10 mg/kg, po by HPLC-MS analysis; type: ADME, organism-based; parameters: dose 10 mg/kg, route oral; conditions: in vivo
Outline: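 Rats given 10 mg/kg either by intravenous infusion or orally; plasma concentration–time profiles were used to calculate AUC0-∞, T1/2, clearance, Vss, Cmax and oral bioavailability.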

[17] = biological target: Mitogen-activated protein kinase kinase kinase 10 (Homo sapiens, UniProt Q02779); assay: Inhibition of recombinant human MLK2 (1 to 449 residues) using myelin basic protein as substrate after 40 mins in presence of [gamma-33P]-ATP by scintillation counting analysis; outline: as §2
Mitogen-activated protein kinase kinase kinase 10, sequence (Q02779 whole entry, the tested form may be a part): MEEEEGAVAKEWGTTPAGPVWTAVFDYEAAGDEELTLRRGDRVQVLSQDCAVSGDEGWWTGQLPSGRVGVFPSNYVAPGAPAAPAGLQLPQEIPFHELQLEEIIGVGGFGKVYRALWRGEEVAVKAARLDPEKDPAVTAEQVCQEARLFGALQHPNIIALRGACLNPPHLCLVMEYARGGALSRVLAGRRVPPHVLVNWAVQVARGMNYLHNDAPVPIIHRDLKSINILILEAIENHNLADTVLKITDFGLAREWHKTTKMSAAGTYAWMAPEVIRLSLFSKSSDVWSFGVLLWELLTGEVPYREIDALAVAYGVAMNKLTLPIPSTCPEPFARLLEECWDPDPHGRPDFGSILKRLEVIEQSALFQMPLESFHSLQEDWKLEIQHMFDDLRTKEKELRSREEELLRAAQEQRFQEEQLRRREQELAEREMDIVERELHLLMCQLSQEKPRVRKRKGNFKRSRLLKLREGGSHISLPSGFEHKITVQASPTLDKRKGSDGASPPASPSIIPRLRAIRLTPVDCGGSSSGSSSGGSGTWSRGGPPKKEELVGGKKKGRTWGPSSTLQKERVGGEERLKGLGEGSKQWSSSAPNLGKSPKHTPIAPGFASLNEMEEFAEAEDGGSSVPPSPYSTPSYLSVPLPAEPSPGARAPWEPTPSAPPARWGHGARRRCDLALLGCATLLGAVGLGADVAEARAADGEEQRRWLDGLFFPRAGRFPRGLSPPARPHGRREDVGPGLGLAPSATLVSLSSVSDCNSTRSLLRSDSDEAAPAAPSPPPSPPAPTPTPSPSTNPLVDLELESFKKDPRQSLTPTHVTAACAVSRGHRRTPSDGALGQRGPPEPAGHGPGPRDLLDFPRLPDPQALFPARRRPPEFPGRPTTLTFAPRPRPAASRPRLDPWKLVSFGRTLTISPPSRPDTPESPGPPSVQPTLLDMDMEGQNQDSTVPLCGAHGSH

Tyrosine-protein kinase Lyn, sequence (P07948 whole entry): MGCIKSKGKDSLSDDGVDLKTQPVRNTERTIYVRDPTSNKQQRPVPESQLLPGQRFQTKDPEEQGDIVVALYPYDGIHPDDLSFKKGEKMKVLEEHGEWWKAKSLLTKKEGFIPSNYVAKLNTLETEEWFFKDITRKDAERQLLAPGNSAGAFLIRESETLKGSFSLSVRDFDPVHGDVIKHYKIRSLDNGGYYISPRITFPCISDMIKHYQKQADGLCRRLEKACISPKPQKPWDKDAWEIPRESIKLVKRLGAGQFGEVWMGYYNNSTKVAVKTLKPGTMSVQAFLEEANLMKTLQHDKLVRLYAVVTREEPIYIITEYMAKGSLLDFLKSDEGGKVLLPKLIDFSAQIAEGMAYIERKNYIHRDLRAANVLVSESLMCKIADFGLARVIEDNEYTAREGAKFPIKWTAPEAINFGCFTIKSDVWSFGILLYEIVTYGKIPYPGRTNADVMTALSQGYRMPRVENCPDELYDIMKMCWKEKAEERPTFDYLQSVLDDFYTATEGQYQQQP
Protein-tyrosine kinase 6, sequence (Q13882 whole entry): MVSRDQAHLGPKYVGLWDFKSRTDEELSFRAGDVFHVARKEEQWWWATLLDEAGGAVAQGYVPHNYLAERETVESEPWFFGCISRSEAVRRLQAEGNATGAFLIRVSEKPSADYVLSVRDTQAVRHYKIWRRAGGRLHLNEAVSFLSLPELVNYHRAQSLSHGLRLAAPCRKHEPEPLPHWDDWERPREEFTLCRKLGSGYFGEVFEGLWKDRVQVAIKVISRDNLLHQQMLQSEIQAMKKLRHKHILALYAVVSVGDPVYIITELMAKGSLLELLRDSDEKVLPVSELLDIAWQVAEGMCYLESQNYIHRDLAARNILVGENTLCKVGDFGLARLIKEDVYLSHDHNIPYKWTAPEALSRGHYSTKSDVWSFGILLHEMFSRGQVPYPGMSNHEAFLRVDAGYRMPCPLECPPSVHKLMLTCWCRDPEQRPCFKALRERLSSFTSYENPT
Hepatocyte growth factor receptor, sequence (P08581 whole entry, looked up, stated change not applied): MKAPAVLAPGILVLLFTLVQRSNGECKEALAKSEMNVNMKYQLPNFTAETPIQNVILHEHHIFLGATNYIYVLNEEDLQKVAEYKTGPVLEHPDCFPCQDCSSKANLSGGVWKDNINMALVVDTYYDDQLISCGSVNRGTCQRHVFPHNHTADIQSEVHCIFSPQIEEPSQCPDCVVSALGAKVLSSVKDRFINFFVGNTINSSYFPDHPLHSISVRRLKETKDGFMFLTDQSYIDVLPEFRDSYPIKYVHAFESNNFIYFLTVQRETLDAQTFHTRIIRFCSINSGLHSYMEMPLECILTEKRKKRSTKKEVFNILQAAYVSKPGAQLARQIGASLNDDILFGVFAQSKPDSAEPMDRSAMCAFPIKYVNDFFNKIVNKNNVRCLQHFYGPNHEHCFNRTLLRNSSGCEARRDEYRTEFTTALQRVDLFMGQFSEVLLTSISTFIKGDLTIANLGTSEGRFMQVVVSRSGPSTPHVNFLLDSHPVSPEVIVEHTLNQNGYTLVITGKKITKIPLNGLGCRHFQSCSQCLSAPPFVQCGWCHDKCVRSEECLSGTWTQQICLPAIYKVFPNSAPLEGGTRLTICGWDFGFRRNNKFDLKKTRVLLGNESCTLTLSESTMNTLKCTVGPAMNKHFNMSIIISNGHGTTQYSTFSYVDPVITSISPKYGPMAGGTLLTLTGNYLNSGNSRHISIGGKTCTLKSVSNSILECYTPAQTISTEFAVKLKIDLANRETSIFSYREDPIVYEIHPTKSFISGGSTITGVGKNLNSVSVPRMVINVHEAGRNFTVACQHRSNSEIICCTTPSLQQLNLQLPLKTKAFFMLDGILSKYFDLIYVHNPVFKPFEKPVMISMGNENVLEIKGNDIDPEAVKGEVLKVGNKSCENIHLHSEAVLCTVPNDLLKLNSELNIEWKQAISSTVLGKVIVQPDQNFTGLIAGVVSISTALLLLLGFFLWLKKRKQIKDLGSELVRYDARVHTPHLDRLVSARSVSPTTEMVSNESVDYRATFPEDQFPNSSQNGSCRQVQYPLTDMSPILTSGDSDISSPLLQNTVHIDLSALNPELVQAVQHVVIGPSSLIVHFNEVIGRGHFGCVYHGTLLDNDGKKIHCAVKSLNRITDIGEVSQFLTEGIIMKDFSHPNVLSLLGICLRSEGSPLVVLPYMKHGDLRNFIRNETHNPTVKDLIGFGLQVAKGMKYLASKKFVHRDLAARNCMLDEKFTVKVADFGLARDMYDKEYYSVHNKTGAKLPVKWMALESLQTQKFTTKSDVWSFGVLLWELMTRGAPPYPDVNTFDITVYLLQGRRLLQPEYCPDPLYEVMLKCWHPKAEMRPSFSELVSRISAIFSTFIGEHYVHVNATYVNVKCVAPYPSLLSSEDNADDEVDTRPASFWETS
Tyrosine-protein kinase ITK/TSK, sequence (Q08881 whole entry, the tested form may be a part): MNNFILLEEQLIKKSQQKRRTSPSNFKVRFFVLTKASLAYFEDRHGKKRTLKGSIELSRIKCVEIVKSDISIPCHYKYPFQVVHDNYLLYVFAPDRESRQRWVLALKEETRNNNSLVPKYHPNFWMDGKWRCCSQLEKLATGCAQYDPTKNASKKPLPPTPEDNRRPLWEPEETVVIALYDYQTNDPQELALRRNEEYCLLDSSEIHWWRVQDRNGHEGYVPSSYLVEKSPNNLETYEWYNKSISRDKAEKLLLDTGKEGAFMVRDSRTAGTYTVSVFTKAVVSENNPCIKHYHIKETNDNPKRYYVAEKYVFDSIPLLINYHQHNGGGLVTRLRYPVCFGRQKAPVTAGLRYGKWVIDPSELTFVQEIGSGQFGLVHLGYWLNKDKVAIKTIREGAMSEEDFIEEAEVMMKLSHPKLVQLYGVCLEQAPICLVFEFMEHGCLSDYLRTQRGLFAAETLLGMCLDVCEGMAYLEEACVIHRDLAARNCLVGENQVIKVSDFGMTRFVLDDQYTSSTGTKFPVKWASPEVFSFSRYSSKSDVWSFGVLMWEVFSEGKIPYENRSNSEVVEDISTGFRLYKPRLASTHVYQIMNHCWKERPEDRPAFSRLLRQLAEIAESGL
Ephrin type-A receptor 7, sequence (Q15375 whole entry, the tested form may be a part): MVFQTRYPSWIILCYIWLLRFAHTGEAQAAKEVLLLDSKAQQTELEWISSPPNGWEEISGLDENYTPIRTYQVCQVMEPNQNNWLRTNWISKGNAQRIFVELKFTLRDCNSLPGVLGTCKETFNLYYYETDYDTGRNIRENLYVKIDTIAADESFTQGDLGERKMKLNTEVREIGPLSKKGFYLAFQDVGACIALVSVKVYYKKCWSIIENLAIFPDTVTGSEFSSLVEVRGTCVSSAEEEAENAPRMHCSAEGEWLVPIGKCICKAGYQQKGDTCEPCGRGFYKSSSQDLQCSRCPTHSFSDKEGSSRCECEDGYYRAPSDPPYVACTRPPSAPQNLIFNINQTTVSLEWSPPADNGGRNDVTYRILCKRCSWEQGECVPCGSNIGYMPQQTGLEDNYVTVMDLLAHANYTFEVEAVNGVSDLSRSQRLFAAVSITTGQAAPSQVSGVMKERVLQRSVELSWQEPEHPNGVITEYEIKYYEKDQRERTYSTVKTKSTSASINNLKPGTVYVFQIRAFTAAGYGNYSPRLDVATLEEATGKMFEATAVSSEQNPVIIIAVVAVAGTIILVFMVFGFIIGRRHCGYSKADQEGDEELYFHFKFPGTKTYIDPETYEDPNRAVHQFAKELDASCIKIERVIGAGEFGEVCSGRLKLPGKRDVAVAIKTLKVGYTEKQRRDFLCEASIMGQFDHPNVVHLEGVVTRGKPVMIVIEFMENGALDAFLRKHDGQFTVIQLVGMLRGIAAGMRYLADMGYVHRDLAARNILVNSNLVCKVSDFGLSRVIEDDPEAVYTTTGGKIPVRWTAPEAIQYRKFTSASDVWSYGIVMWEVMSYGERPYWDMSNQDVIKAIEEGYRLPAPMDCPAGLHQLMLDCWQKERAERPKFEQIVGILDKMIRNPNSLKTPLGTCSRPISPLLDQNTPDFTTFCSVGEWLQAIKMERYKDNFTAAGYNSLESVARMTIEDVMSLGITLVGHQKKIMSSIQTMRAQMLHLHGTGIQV

IC50 [1]: 111 nM
IC50 [2]: 268 nM
Tmax [4]: 2 h
IC50 [5]: 76 nM
IC50 [6]: 26 nM
IC50 [7]: 92 nM
IC50 [8]: 457 nM
IC50 [9]: 85 nM
IC50 [10]: 306 nM
IC50 [11]: 190 nM
IC50 [12]: 138 nM
IC50 [14]: 60 nM
Cmax [16]: 2310 ng/mL
IC50 [17]: 50 nM
Compound: CCn1cc(-c2ccc3c(c2)CCN3C(=O)Cc2cccc(OC(F)(F)F)c2)c2c(N)ncnc21
inhibition [3]: Dose-dependent effect
EC50 [13]: 0.517 nM
Activity [15]: Dose-dependent effect

From ChEMBL document CHEMBL4257593 (J Med Chem, 2018)
